The subject of test [1] is PC-3. Kind of test: Cytotoxicity against human PC3 cells after 72 hrs by CellTitter-Glo luminescent cell viability assay. In kind it is functional, cell-based. The settings on record: PC-3, 72 h.
For test [2], the system named is PC-3. Put plainly: Induction of apoptosis in human PC3 cells xenografted in NU/NU mouse assessed as DNA fragmentation at 0.3 to 3 mg/kg by agarose gel electrophoresis. It is filed as functional, organism-based. The method in brief:
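DNA from PC-3 subcutaneous tumors of orally treated nude mice was run on an electrophoretic gel. Apoptosis was scored as a DNA ladder pattern.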

The test system of test [3] is LNCaP. Kind of test: Induction of apoptosis in human LNCAP cells assessed as caspase 3/7 activation after 24 hrs Caspase-Glo 3/7 assay. The settings on record: Homo sapiens, LNCaP, 24 h; read-out: EC50. It is filed as functional, cell-based.
Test [4] relates to DU-145. Put plainly: Cytotoxicity against human DU145 cells after 72 hrs by CellTitter-Glo luminescent cell viability assay. The settings on record: DU-145, 72 h. It is filed as functional, cell-based.
Test [5] relates to NHDF. Kind of test: Cytotoxicity against human NHDF cells after 72 hrs by CellTitter-Glo luminescent cell viability assay. In kind it is functional, cell-based.
Test [6] has as its system PC-3. Kind of test: Antiangiogenic activity in human PC3 cells xenografted in NU/NU mouse assessed as reduction vascularization at 3 mg/kg by immunohistochemistry. In kind it is functional, organism-based. More on the design: dose 3 mg/kg. A digest of the protocol: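 Vascularization of PC-3 flank tumors from nude mice dosed orally was assessed by immunohistochemistry with rat anti-mouse CD31 monoclonal antibody as endothelial marker. Doses were 0.3, 1 and 3 mg/kg.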
(Xenograft models place foreign cells or tissue in a host animal.)

Test [7] deals with DU-145. Kind of test: Induction of apoptosis in human DU145 cells assessed as caspase 3/7 activation after 24 hrs Caspase-Glo 3/7 assay. It is filed as functional, cell-based. As to conditions: Homo sapiens, DU-145, 24 h.
Test [8] concerns NHDF. Put plainly: Induction of apoptosis in human NHDF cells assessed as caspase 3/7 activation after 24 hrs Caspase-Glo 3/7 assay. In kind it is functional, cell-based.
The subject of test [9] is PC-3. Kind of test: Induction of apoptosis in human PC3 cells assessed as caspase 3/7 activation after 24 hrs by Caspase-Glo 3/7 assay. In kind it is functional, cell-based. As to conditions: PC-3, 24 h.
For test [10], the system named is LNCaP. Put plainly: Cytotoxicity against human LNCAP cells after 72 hrs by CellTitter-Glo luminescent cell viability assay. In kind it is functional, cell-based.
Test [11] deals with T1, Alpha-1A adrenergic receptor (Rattus norvegicus, UniProt P43140).
T1 sequence (P43140 whole entry): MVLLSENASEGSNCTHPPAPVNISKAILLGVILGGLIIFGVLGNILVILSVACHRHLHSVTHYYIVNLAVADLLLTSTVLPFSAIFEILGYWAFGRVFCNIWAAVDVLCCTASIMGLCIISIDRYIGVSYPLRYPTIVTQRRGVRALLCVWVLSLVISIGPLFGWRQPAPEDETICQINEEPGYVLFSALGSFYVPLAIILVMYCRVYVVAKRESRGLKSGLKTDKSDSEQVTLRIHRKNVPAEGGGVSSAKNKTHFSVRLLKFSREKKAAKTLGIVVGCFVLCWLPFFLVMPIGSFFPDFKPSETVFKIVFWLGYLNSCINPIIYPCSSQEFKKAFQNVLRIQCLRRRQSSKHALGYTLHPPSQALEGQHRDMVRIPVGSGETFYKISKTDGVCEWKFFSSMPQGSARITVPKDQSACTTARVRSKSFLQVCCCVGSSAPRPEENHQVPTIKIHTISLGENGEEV
Kind of test: Antagonist activity at rat alpha1A adrenoceptor assessed as inhibition if norepinephrine-induced contraction of vas deference. It is filed as functional. The settings on record: read-out: pA2 (converted). A digest of the protocol:
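Isolated rat tissue contraction assay. The α1A response used vas deferens with (-)-noradrenaline as agonist, α1D used thoracic aorta with (-)-noradrenaline, and α1B used spleen with (-)-phenylephrine. pA2 values are means ± SEM over three antagonist concentrations, each tested at least four times. Where the Schild slope differed from unity, pKB was calculated by van Rossum at the lowest antagonist concentration giving log(CR−1) ≥0.5.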

Test [12] concerns the target T2, Alpha-1A adrenergic receptor (Homo sapiens, UniProt P35348).
T2 sequence (P35348 whole entry): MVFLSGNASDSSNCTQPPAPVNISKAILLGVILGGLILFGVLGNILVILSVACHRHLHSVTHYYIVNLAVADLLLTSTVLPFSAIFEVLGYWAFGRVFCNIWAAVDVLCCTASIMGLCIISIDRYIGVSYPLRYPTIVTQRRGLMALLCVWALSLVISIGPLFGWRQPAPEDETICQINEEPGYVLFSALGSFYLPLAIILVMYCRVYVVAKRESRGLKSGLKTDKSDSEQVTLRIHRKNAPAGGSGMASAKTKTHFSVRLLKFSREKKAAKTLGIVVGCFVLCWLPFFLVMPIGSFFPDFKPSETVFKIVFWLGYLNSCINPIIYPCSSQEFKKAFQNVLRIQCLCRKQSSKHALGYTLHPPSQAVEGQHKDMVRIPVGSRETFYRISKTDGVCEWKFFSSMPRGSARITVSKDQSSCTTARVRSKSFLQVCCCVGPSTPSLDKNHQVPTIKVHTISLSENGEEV
Put plainly: Displacement of [3H]prazosin from human alpha1A adrenoceptor expressed in CHO cells. It is filed as cell-based. A digest of the protocol:
(§1)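 Radioligand competition binding used [3H]prazosin on membranes of CHO cells expressing human α1a, α1b or α1d adrenoceptor. IC50 values were converted to pKi by the Cheng-Prusoff equation. Data come from two to three experiments run in triplicate, agreeing within ±20%.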

The target of test [13] is T3, Alpha-1B adrenergic receptor (Homo sapiens, UniProt P35368).
T3 sequence (P35368 whole entry): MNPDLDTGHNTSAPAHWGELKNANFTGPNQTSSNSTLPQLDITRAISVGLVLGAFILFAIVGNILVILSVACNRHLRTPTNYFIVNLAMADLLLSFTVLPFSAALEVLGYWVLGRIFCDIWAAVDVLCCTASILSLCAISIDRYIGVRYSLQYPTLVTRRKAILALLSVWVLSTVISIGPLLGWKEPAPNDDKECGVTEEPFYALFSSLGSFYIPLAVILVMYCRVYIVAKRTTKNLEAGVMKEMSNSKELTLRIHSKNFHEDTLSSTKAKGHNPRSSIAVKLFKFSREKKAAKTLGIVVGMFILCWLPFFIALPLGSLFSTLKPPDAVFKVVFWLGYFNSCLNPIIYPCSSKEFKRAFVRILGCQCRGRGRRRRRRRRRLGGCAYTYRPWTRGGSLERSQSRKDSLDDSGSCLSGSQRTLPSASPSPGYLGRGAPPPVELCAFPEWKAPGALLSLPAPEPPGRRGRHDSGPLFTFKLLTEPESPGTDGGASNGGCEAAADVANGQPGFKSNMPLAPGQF
Put plainly: Displacement of [3H]prazosin from human Alpha-1B adrenoceptor expressed in CHO cells. It is filed as cell-based. The method in brief:
as §1

Test [14] addresses T4, Alpha-1D adrenergic receptor (Homo sapiens, UniProt P25100).
T4 sequence (P25100 whole entry): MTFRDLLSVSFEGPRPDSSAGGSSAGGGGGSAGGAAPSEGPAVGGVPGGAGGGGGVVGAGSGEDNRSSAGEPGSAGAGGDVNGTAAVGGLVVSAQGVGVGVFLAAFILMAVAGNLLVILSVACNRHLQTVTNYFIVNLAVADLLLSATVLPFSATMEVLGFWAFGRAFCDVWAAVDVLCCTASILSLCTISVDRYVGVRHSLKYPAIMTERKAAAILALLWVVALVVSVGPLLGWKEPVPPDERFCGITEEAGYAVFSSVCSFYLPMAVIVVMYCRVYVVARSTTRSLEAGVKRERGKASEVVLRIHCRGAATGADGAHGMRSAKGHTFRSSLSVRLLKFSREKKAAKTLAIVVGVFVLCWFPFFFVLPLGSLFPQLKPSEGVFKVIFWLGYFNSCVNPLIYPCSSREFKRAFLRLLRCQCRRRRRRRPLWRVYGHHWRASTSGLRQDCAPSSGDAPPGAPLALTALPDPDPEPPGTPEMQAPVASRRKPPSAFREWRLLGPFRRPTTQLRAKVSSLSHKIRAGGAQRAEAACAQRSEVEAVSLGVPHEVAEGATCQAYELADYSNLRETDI
Kind of test: Displacement of [3H]prazosin from human Alpha-1D adrenoceptor expressed in CHO cells. In kind it is cell-based. A digest of the protocol:
as §1
On the technique in general: In a radioligand displacement assay an active substance lowers the binding of a labelled ligand.

Molecules are shown by their SMILES. Calls of active or inactive are those of the source. The rule behind the calls is not given here. Bounds are passed on as bounds.

Usually EC50 stands for the midpoint of the concentration-response curve. What is called IC50 is the point on the concentration scale where inhibition reaches its midpoint. High values mean lower potency, low ones higher potency. Turning to `COc1cc2nc(N3CCN(C(=O)C4COc5ccccc5O4)CC3)nc(N)c2cc1OC` (stereo unspecified) [DOXAZOSIN], the EC50 in the test on PC-3 [1] was > 100 µM; with LNCaP [3], 100 µM; in the test on DU-145 [4], > 100 µM; in the test on NHDF [5], 40.4 µM; in the test with DU-145 [7] it was > 100 µM; in the test on NHDF [8], 40.4 µM. Further, the EC50 in the test on PC-3 [9] is > 100 µM. Further, the IC50 was 38.6 µM in the test with PC-3 [1], 37.4 µM in the test with DU-145 [4], 43 µM in the test on NHDF [5] and 28.1 µM with LNCaP [10]. The result with PC-3 [2] and with PC-3 [6] was Active.

For orientation: Ki means the dissociation constant of the complex between target and ligand, obtained from inhibition or displacement. Low values mean tighter binding, high ones weaker binding. For `COc1cc2nc(N3CCN(C(=O)c4ccco4)[C@H]4CCCC[C@H]43)nc(N)c2cc1OC` [CYCLAZOSIN], the Kb in [11] was 0.00123 µM. Further, the Ki in test [12] was 0.0055 µM; in test [13], 0.000324 µM; in test [14], 0.00017 µM.

Take `COc1cc2nc(N3CCN(C(=O)C4COc5ccccc5O4)[C@@H]4CCCC[C@@H]43)nc(N)c2cc1OC` (single isomer, unassigned): in the test on PC-3 [1], half-maximal inhibition (IC50) was put at 1.02 µM. Further, the Ki in [12] is 0.00339 µM; in [13], 0.00141 µM; in test [14], 0.00049 µM.
